From ChEMBL document CHEMBL4219025 (J Med Chem, 2018)
Active and inactive are the calls of the source. No cut-off for these calls is given here.

Experiments:
[1] = target: T1, NAD-dependent protein deacetylase sirtuin-1 (Homo sapiens, UniProt Q96EB6); experiment: Inhibition of recombinant human GST-tagged Sirt1 (133 to 747 residues) using Z-(Ac)Lys-AMC as substrate measured after 4 hrs by high-throughput fluorescence based assay
T1 sequence (Q96EB6 whole entry): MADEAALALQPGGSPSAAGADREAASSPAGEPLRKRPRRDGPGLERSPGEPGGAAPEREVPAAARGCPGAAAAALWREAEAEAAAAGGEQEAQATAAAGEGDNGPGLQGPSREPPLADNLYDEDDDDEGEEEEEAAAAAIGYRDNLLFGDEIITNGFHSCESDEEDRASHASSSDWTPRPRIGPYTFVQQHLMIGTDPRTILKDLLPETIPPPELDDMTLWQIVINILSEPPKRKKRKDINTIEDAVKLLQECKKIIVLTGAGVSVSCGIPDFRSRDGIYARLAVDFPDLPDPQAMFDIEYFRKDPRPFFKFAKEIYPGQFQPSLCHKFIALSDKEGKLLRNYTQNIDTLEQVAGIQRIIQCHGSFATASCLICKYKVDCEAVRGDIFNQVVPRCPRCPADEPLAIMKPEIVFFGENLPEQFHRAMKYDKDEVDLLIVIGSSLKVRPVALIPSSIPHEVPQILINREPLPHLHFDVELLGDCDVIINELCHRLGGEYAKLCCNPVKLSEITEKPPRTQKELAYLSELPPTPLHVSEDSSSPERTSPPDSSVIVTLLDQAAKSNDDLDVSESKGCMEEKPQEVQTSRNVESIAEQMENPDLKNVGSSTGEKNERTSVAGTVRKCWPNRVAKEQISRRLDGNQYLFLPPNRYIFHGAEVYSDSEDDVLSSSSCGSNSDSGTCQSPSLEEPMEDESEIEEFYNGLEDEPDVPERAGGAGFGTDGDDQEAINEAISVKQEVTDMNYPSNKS

[2] = target: T2, NAD-dependent protein deacetylase sirtuin-2 (Homo sapiens, UniProt Q8IXJ6); experiment: Inhibition of recombinant human His10-tagged Sirt2 (56 to 356 residues) expressed in Escherichia coli BL21(DE3) using Z-(Ac)Lys-AMC as substrate measured after 4 hrs by high-throughput fluorescence based assay
T2 sequence (Q8IXJ6 whole entry): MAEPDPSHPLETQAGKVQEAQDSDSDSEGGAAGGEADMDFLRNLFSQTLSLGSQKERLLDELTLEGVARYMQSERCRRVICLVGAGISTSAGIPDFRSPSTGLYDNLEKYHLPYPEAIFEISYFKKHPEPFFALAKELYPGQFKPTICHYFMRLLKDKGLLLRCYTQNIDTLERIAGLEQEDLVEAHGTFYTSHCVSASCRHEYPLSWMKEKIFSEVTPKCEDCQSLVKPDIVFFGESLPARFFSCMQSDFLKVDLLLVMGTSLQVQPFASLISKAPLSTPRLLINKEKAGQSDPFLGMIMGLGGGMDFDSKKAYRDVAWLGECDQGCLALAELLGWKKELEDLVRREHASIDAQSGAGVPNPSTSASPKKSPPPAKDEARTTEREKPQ

[3] = target: T3, NAD-dependent protein deacetylase sirtuin-3, mitochondrial (Homo sapiens, UniProt Q9NTG7); experiment: Inhibition of recombinant human His10-tagged Sirt3 (118 to 395 residues) expressed in Escherichia coli BL21(DE3) using Z-(Ac)Lys-AMC as substrate measured after 4 hrs by high-throughput fluorescence based assay
T3 sequence (Q9NTG7 whole entry): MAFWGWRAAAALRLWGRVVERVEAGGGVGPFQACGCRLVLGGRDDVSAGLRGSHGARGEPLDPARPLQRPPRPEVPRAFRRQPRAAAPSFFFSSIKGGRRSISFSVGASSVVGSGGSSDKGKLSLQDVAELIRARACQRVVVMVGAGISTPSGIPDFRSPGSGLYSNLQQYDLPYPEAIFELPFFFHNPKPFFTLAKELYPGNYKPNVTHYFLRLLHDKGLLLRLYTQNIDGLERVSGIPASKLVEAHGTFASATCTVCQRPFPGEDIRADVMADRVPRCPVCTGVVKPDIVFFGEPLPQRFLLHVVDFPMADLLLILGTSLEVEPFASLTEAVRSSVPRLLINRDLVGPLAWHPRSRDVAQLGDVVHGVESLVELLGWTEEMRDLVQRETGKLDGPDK

[4] = target: T4, Protein cereblon/NAD-dependent protein deacetylase sirtuin-2 (Homo sapiens) (UniProt Q8IXJ6+Q96SW2); experiment: Induction of cereblon-mediated Sirt2 degradation in human HeLa cells at 0.05 to 5 uM after 4 hrs by Western blot method; assay type: cell-based
Summary of the method: (§1)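 HeLa cells in DMEM high glucose with 10% FCS, 37 °C, 5% CO2; 2x10^5 cells per 6-well (endogenous Sirt1/Sirt2) or 2x10^4 EGFP-Sirt2-HeLa per 24-well. Cycloheximide applied before compound (5 µg/ml 6-well, 3 µg/ml 24-well); 4 h default incubation, DMSO controls. Lysed in reducing sample buffer, 10% SDS-PAGE, PVDF, rabbit anti-Sirt2/Sirt1/GAPDH 1:5000, ECL; background-subtracted band intensities normalized to mean control.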

[5] = target: Protein cereblon/NAD-dependent protein deacetylase sirtuin-1 (Homo sapiens) (UniProt Q96EB6+Q96SW2); experiment: Induction of cereblon-mediated Sirt1 degradation in human HeLa cells at 10 uM after 1 to 6 hrs by Western blot method; assay type: cell-based; summary of the method: as §1
[6] = target: T4, Protein cereblon/NAD-dependent protein deacetylase sirtuin-2 (Homo sapiens); experiment: Induction of cereblon-mediated Sirt2 degradation in human HeLa cells at 10 uM after 1 to 6 hrs by Western blot method; assay type: cell-based; summary of the method: as §1
[7] = target: T4, Protein cereblon/NAD-dependent protein deacetylase sirtuin-2 (Homo sapiens); experiment: Induction of cereblon-mediated EGFP-fused Sirt2 (unknown origin) degradation expressed in human HeLa cells at 10 uM after 4 hrs in presence of 2-(4,6-dimethylpyrimidin-2-ylthio)-N-(5-(3-((1-(2-methoxyethyl)-1H-1,2,3-triazol-4-yl)methoxy)benzyl)thiazol-2-yl)acetamide and proteosome inhibitor MG132 by Western blot method; assay type: cell-based; summary of the method: as §1
[8] = target: T4, Protein cereblon/NAD-dependent protein deacetylase sirtuin-2 (Homo sapiens); experiment: Induction of cereblon-mediated Sirt2 degradation in human HeLa cells at 10 uM after 2 hrs by Western blot method; assay type: cell-based; summary of the method: as §1
[9] = target: T4, Protein cereblon/NAD-dependent protein deacetylase sirtuin-2 (Homo sapiens); experiment: Induction of cereblon-mediated EGFP-fused Sirt2 (unknown origin) degradation expressed in human HeLa cells at 10 uM after 4 hrs by Hoechst 33342 staining-based fluorescent microscopic method; assay type: cell-based
Summary of the method: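 Live EGFP-Sirt2-expressing HeLa cells: 2x10^4 cells seeded on glass imaging dishes in complete medium overnight, treated with 10 μM compound for 4 h (DMSO controls), medium switched to phenol red-free DMEM, nuclei stained 0.5 µg/mL Hoechst 33342 for 5 min; confocal live imaging with 40× oil objective.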

[10] = target: T4, Protein cereblon/NAD-dependent protein deacetylase sirtuin-2 (Homo sapiens); experiment: Induction of cereblon-mediated EGFP-fused Sirt2 degradation in human HeLa cells assessed as increase in tubulin acetlyation at 10 uM after 4 hrs by DAPI dye-based immunofluorescent microscopic analysis; assay type: cell-based
[11] = target: T4, Protein cereblon/NAD-dependent protein deacetylase sirtuin-2 (Homo sapiens); experiment: Induction of cereblon-mediated Sirt2 degradation in human HeLa cells after 4 hrs by Western blot method; assay type: cell-based; summary of the method: as §1

T4 sequence (Q96SW2 whole entry, looked up, one chain of several): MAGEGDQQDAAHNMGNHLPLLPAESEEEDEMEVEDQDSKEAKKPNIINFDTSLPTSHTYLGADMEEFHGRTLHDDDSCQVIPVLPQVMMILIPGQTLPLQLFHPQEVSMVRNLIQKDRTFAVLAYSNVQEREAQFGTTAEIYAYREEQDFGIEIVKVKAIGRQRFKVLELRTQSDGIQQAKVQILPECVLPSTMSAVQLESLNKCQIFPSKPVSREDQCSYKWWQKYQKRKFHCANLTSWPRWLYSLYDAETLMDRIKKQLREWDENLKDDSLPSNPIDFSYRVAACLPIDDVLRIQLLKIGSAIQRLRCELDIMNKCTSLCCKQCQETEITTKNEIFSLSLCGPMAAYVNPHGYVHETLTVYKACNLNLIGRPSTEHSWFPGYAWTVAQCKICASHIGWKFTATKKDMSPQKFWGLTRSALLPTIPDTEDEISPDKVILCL
Chain of Protein cereblon/NAD-dependent protein deacetylase sirtuin-1 (Homo sapiens) (Q96SW2 whole entry, looked up, one chain of several): as above

| Compound | IC50 [1] | IC50 [2] | IC50 [3] | other results |
| --- | --- | --- | --- | --- |
| Cc1cc(C)nc(SCC(=O)Nc2ncc(Cc3cccc(OCc4cn(CCOCCOCCOCCOCCOCCOCCOCCOCCOCCOCCOCCNC(=O)CCCCC5SCC6NC(=O)NC65)nn4)c3)s2)n1 (stereo not given) | > 100 µM | 0.31 µM | > 100 µM | – |
| COCCn1cc(COc2cccc(Cc3cnc(NC(=O)CSc4nc(C)cc(C)n4)s3)c2)nn1 | 100 µM | – | > 100 µM | Activity [4]: inactive |
| Cc1cc(C)nc(SCC(=O)Nc2ncc(Cc3cccc(OCc4cn(CCCCNC(=O)COc5cccc6c5C(=O)N(C5CCC(=O)NC5=O)C6=O)nn4)c3)s2)n1 (stereo not given) | > 100 µM | 0.25 µM | > 100 µM | Activity [5]: inactive; Activity [6]: Active; Activity [7]: inactive; Activity [8]: Active; Activity [9]: Active; Activity [10]: Active; Activity [11]: Dose-dependent effect |
| O=C1CCC(N2C(=O)c3ccccc3C2=O)C(=O)N1 (stereo not given) | – | – | – | Activity [4]: inactive |

Continued, in another order:

| IC50 [1] | IC50 [2] | IC50 [3] | Compound | other results |
| --- | --- | --- | --- | --- |
| > 100 µM | 0.16 µM | > 100 µM | Cc1cc(C)nc(SCC(=O)Nc2ncc(Cc3cccc(OCc4cn(Cc5ccccc5)nn4)c3)s2)n1 | – |
| > 100 µM | 2.4 µM | – | C#CCOc1cccc(Cc2cnc(NC(=O)CSc3nc(C)cc(C)n3)s2)c1 | – |
| > 100 µM | – | – | Cc1cc(C)nc(SCC(=O)Nc2ncc(Cc3cccc4ccc(Cl)cc34)s2)n1 | – |
| > 100 µM | – | > 100 µM | Cc1cc(C)nc(SCC(=O)Nc2ncc(Cc3cccc4ccccc34)s2)n1 | – |
